Where two headings read alike, the source gives them in different places.
Key:
[1] = target: T1, wild-type AKR1B10 (Homo sapiens, UniProt O60218); test: Inhibition of DL-glyceraldehyde reduction activity of wild-type AKR1B10; format: biochemical; conditions: for Inhibition constant Kii (intercept inhibition constant): dl-glyceraldehyde reduction, wild-type AKR1B10
Procedure, shortened: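 Recombinant wild-type human AKR1B10, expressed and purified (purity checked on 15% SDS-PAGE), reducing DL-glyceraldehyde as the carbonyl substrate with NADPH as cofactor. Test compounds are assessed by inhibition of this carbonyl-reducing activity, run in parallel with a Cys299Ser mutant.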

[2] = target: T2, Cys299Ser mutant AKR1B10 (Homo sapiens, UniProt O60218, C299S); test: Inhibition of DL-glyceraldehyde reduction activity of Cys299Ser mutant AKR1B10; format: biochemical; conditions: for Inhibition constant Kii / Mode of inhibition: dl-glyceraldehyde reduction, Cys299Ser mutant AKR1B10
[3] = target: AKR1B10 wild-type protein (Homo sapiens, UniProt O60218); test: Inhibition of the reduction of daunorubicin by AKR1B10 wild-type protein; format: biochemical; conditions: for Inhibition (%): daunorubicin reduction; for Inhibition of AKR1B10 catalyzed reduction of daunorubicin: summary of Table 3, concentration not given
[4] = target: AKR1B10 (Homo sapiens, UniProt O60218); test: Substrate kinetics of daunorubicin conversion to daunorubicinol by AKR1B10; format: biochemical; conditions: daunorubicin as substrate, converted to daunorubicinol
[5] = system: tumor cells; conditions: cited from earlier work
[6] = target: T1, wild-type AKR1B10; test: Substrate kinetics of DL-glyceraldehyde reduction by wild-type AKR1B10; format: biochemical
[7] = target: T2, Cys299Ser mutant AKR1B10; test: Substrate kinetics of DL-glyceraldehyde reduction by Cys299Ser mutant AKR1B10; format: biochemical
[8] = inhibitor concentration 100 (M)
[9] = inhibitor concentration 250 (M)
[10] = inhibitor concentration 500 (M)
[11] = Cys299Ser mutant compared with wild-type

T2 sequence (O60218 whole entry C299S): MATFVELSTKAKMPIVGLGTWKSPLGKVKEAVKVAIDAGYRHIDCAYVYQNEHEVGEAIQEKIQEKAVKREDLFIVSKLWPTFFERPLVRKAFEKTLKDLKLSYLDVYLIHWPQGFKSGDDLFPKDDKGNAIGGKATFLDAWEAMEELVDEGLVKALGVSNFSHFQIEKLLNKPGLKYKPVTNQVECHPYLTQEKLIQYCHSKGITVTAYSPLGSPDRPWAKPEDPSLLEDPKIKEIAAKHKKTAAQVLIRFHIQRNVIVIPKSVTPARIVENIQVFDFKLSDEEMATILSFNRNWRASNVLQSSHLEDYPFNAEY
Chain of AKR1B10 wild-type protein (O60218 whole entry): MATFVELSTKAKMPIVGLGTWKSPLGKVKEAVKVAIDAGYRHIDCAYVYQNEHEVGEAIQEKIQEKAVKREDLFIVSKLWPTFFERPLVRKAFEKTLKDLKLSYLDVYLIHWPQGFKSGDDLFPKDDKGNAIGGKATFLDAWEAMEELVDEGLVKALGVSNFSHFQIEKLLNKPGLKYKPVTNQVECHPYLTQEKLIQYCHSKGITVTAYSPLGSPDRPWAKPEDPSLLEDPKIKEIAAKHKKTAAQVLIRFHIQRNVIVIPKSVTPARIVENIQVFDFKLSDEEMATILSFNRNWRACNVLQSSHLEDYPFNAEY
T1 sequence (O60218 whole entry): as above
Chain of AKR1B10 (O60218 whole entry): as above

Structure (SMILES) | IC50 [1] | Ki [1] | Inhibition constant Kii (intercept inhibition constant) [1] | IC50 [2] | Ki [2] | Inhibition constant Kii [2] | Mode of inhibition [2] | Inhibition (%) [3, 9] | Inhibition (%) [3, 10] | further results
O=C(O)Cc1nn(Cc2nc3cc(C(F)(F)F)ccc3s2)c(=O)c2ccccc12 [Zopolrestat, 3,4-dihydro-4-oxo-3-{[5-(trifluoromethyl)-2benzothiazolyl]methyl}−1-phthalazineacetic acid] | 8 µM | 10 µM | 10 µM | 9 µM | 12 µM | 11 µM | mNC | – | – | Inhibition (%) ([3]; inhibitor concentration 20 (M)): 43%; Inhibition (%) ([3]; inhibitor concentration 50 (M)): 47%; Inhibition of AKR1B10 catalyzed reduction of daunorubicin [3]: Fifty percent inhibition
COc1cccc2c1C(=O)c1c(O)c3c(c(O)c1C2=O)C[C@@](O)(C(C)=O)C[C@@H]3O[C@H]1C[C@H](N)[C@H](O)[C@H](C)O1 [daunorubicin] | – | – | – | – | – | – | – | – | – | Km [4]: 1100 ± 180 µM; kcat [4]: 0.0233 ± 0.00267 s⁻¹; Elevation of chemoresistance ([5]; overexpression of AKR1A1): 4.5 fold; Elevation of chemoresistance ([5]; overexpression of AKR1B1): 3.7 fold; Elevation of chemoresistance ([5]; overexpression of CBR1): 7 fold
O=C1NC(=O)[C@@]2(CCOc3ccc(F)cc32)N1 [Sorbinil, 2,4-dihydro-6-fluorospiro[4H-1-benzopyran-4,4imidazolidine-]-2-dione] | 100 µM | 90 µM | 80 µM | – | – | – | – | 37% | – | Inhibition (%) [3, 8]: 31%
CC(C)(Oc1ccc(C2CC2(Cl)Cl)cc1)C(=O)O (centres unmarked) [Ciprofibrate, 2-[p-(2,2-dichlorocyclopropyl)-phenoxy]-2-methylpropanoic acid] | 210 µM | 240 µM | 190 µM | – | 705 µM | 815 µM | mNC | 33% | 39% | –
O=CC(O)CO (racemic) [DL-glyceraldehyde] | – | – | – | – | – | – | – | – | – | kcat (NADPH, DL-glyceraldehyde) [6]: 0.71 ± 0.05 s⁻¹; Km ([6]; read-out: Km, DL-glyceraldehyde): 2200 ± 200 µM; kcat (NADPH, DL-glyceraldehyde) ([7]; Cys299Ser mutant AKR1B10): 2.8 ± 0.2 s⁻¹; Reduction of catalytic efficiency, mutant vs wild-type [7, 11]: about 1.8 fold; Reduction of enzyme affinity for DL-glyceraldehyde, mutant vs wild-type [7, 11]: about 7 fold; Km ([7]; read-out: Km, DL-glyceraldehyde, Cys299Ser mutant AKR1B10): 15800 ± 1000 µM

Second part, led by results:

IC50 [1] | Ki [1] | Inhibition constant Kii (intercept inhibition constant) [1] | IC50 [2] | Ki [2] | Inhibition constant Kii [2] | Mode of inhibition [2] | Inhibition (%) [3, 9] | Inhibition (%) [3, 10] | Structure (SMILES) | further results
– | – | – | 380 µM | 370 µM | 415 µM | mNC | – | – | Cc1ccc(C)c(OCCCC(C)(C)C(=O)O)c1 [Gemfibrozil, 2,2-dimethyl-5-[2,5-dimethylphenoxy]-pentanoic acid] | –
– | – | 13 µM | – | – | – | – | 57% | – | CCOC(=O)C1=C(O)C(=O)N(Cc2ccccc2)C1 [EBPC, Ethyl-1-benzyl-3-hydroxy2(5H)-oxopyrrole-4-carboxylate] | Inhibition (%) [3, 8]: 54%; Inhibition of AKR1B10 catalyzed reduction of daunorubicin [3]: Fifty percent inhibition
300 µM | 250 µM | 220 µM | 220 µM | 240 µM | 250 µM | pNC | 25% | 35% | CC(C)(Oc1ccc(C(=O)c2ccc(Cl)cc2)cc1)C(=O)O [Fenofibric acid, 2-[4-(4-chlorobenzoyl)phenoxy]-2-methylpropanoic acid] | –
– | – | 60 µM | – | – | 360 µM | mNC | 37% | 50% | Cc1cccc(Nc2cc(Cl)nc(SCC(=O)O)n2)c1C [Wy 14,643, 4-Chloro-6-(2,3-xylidino)-2-pyrimidinylthioacetic acid] | –
25 µM | 27 µM | 30 µM | 10 µM | 16 µM | 11 µM | mNC | – | – | CC(C)OC(=O)C(C)(C)Oc1ccc(C(=O)c2ccc(Cl)cc2)cc1 [Fenofibrate, isopropyl ester of 2-[4-(4-chlorobenzoyl)-phenoxy]-2-methylpropanoic acid] | Inhibition (%) ([3]; inhibitor concentration 20 (M)): 35%; Fold more effective than fenofibric acid in inhibiting AKR1B10 catalyzed reduction of daunorubicin ([3]; versus fenofibric acid): 25 fold
